Most compounds without a hit are left out; they make up all but 5.9% or so of the library.
Pf Dd2 growth: inhibitors of Plasmodium falciparum Dd2 growth. 94,000 tested, 2.3% active. activity change, % at 10 µM. P. falciparum Dd2 growth, SYBR Green, 72 h; stronger effect = lower value; in the data active = activity change below about -80%; inconclusive = no clear call, values can overlap the other calls
GASC1 inh: blocks human GASC-1 (KDM4C) demethylase activity; Q9H3R0; GST-KDM4C 2-372, H3K9me3 peptide, LANCE TR-FRET; inhibition, % at 12.5 µM; 96,000 tested, 0.15% active;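 active = mean replicate inhibition above about 25%, with at least 55% of replicates also reaching it, limit read from the data, passing the limit was not always enough; inconclusive = only one of those two conditions met; inactive = neither condition met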
Target sequence (Q9H3R0 2-372 limits assumed): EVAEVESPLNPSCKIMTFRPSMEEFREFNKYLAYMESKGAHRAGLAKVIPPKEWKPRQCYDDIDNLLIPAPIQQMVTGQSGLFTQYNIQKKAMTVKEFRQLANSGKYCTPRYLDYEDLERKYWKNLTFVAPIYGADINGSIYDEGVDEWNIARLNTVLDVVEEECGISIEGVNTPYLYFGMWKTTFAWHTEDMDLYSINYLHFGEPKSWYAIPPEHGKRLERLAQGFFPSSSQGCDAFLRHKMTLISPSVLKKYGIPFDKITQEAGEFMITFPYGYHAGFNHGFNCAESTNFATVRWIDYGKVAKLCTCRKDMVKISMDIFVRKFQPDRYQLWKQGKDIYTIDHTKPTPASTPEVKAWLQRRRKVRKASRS
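Material: GST-tagged GASC-1 (JMJD2C) catalytic fragment, aa 2-372 / Quantity: enzyme final amount 10 nM / Medium: HEPES buffer, pH 7.5, plus ascorbate / Doses: one test concentration per compound / Incubation: 30 min reaction, 60 min detection, RT / Measured by: LANCE TR-FRET / Read-out: inhibition from TR-FRET ratio decrease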
IDH1 mut inh: inhibitors of human IDH1 R132H. O75874. IDH1 R132H reductase, diaphorase/resazurin fluorescence, 60 min. inhibition, % at 10 µM. 70,000 tested, 0.18% active; in the data active = inhibition above about 34%; inconclusive = no clear call, values can overlap the other calls; inactive = below about 11%
T cruzi growth-1: blocks T. cruzi growth in NIH3T3 culture | T. cruzi beta-gal in NIH3T3, GalScreen luminescence, 90 h | inhibition, % at 8.34 µM | 77,000 tested, 5.9% active | AID 624255;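 active = mean inhibition above about 93%, with at least 55% of replicates each passing it, limit read from the data, passing the limit was not always enough; inconclusive = only one of those two conditions holds; inactive = neither condition holds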
T cruzi growth-2: Trypanosoma cruzi proliferation inhibition; 5,600 tested, 72% active; T. cruzi beta-gal in NIH3T3, GalScreen luminescence, 90 h; inhibition, % at 8.35 µM; shares compounds with T cruzi growth-1; AID 651739;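 active = mean replicate inhibition above about 95% and at least 55% of replicates individually reaching it, limit read from the data; inconclusive = only one of the two criteria is met; inactive = neither criterion is met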
T cruzi growth-3: blocks T. cruzi growth in NIH3T3 host cells | shares compounds with T cruzi growth-1 | T. cruzi beta-gal in NIH3T3, GalScreen luminescence, 90 h | inhibition, % at 2.09 µM | 5,600 tested, 21% active | AID 651740;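 active = mean inhibition above about 95%, with at least 55% of replicates also reaching it, limit read from the data; inconclusive = meets just one of the two conditions; inactive = meets neither condition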
NIH3T3 tox: NIH/3T3 (mouse) viability loss; cytotoxicity (signal decrease), % at 8.35 µM; 5,600 tested, 14% active; NIH/3T3 viability, CellTiter-Glo ATP luminescence, 90 h; shares compounds with T cruzi growth-1;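 active = mean signal decrease across replicates above about 35% based on untreated-well scatter, with enough replicates individually passing, limit read from the data; inconclusive = no rule stated though some were filed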
3T3 cytotox 2: cytotoxicity in mouse NIH/3T3 fibroblasts; shares compounds with T cruzi growth-1; AID 651744; inhibition, % at 24.9 µM; 5,600 tested, 56% active; NIH/3T3 viability, CellTiter-Glo ATP luminescence, 90 h;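 active = mean loss of cell viability signal at or above a set limit, and enough replicates individually reaching it; inconclusive = meets only the mean limit or only the replicate share; inactive = meets neither condition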
A number is an active result; - = inactive; ? = inconclusive; . = no result shown; ! = not active in a repeat.

SMILES	Pf Dd2 growth	GASC1 inh	IDH1 mut inh	T cruzi growth-1	T cruzi growth-2	T cruzi growth-3	NIH3T3 tox	3T3 cytotox 2
N#Cc1ccc(-c2ccc(C3[C@@H]4CN(C(=O)Nc5ccc(C(F)(F)F)cc5)C[C@H]3N4)cc2)cc1 (stereo partly drawn)	?	-	.	.	.	.	.	.
Cc1ccc(S(=O)(=O)N(C)C[C@H]2OCCCC[C@H](C)Oc3ccc(NC(=O)Nc4ccc(C(F)(F)F)cc4)cc3C(=O)N([C@@H](C)CO)C[C@H]2C)cc1	-	-	.	.	.	.	.	.
C[C@H](CO)N1C[C@H](C)[C@@H](CN(C)C(=O)CCN2CCCCC2)Oc2ncc(C#Cc3ccccc3)cc2C1=O	-	-	-	-	.	.	.	.
COc1ccc(NC(=O)Nc2ccc3c(c2)C(=O)N([C@@H](C)CO)C[C@@H](C)[C@@H](CN(C)Cc2ccccc2)OCCCC[C@H](C)O3)cc1	-	-	-	102.7	106.4	-	-	-
O=C(C[C@H]1CC[C@@H]2[C@H](COC[C@@H](O)CN2S(=O)(=O)c2ccc(F)cc2)O1)NCC1CCCCC1	.	.	.	-	.	.	.	.
C[C@H]1CN([C@@H](C)CO)C(=O)c2cccc(NC(=O)c3ccncc3)c2O[C@H]1CN(C)C(=O)Nc1cccc2ccccc12	-	-	-	96	?	-	-	-
C[C@@H]1CCCCO[C@@H](CN(C)Cc2ccc3c(c2)OCO3)[C@H](C)CN([C@H](C)CO)C(=O)c2cc(NC(=O)Cc3ccccc3)ccc2O1	-	-	.	-	.	.	.	.
COc1cccc(-c2ccc3c(c2)[C@@H]2[C@@H](CCN2C(=O)C2CCCCC2)[C@H](CO)N3)c1	-89.0	-	.	.	.	.	.	.
C[C@H]1CN([C@@H](C)CO)S(=O)(=O)c2ccc(C#Cc3ccccc3)cc2O[C@H]1CN(C)S(=O)(=O)c1ccccc1F	-	-	-	123.1	105.7	?	-	-
N#C[C@@H]1[C@@H](c2ccc(-c3cccc(F)c3)cc2)[C@H](CO)N1C(=O)c1cccnc1	-	-	.	-	.	.	.	.
C[C@H](CO)N1C[C@H](C)[C@@H](CN(C)Cc2ccc(C(F)(F)F)cc2)OCCCC[C@H](C)Oc2ccc(NS(C)(=O)=O)cc2C1=O	-	-	-	93	109	-	-	53
C[C@H]1CN([C@@H](C)CO)S(=O)(=O)c2ccc(-c3ccncc3)cc2O[C@H]1CN(C)C(=O)c1ccc2c(c1)OCO2	-	-	-	102	103	-	-	44
O=C([C@H]1[C@H](CO)[C@H]2Cn3c(cccc3=O)[C@@H]1N2Cc1cccc(Cl)c1)N1CCOCC1	.	-	.	99.6	-	-	-	-
Cc1cccc(-c2ccc([C@@H]3[C@H]4CN(Cc5cncnc5)CCCCN4[C@H]3CO)cc2)c1	-	-	.	103	-	-	-	102
Cc1cccc(-c2ccc([C@H]3[C@H](CO)N4CCCCN(CCC(F)(F)F)C[C@@H]34)cc2)c1	-	-	.	108	?	-	-	104
C[C@@H]1CN([C@@H](C)CO)S(=O)(=O)c2ccc(-c3ccc(F)cc3)cc2O[C@@H]1CN(C)C(=O)Nc1ccc(F)cc1	-	-	.	123	111	-	-	62
C[C@@H]1CN([C@H](C)CO)S(=O)(=O)c2ccc(C#C[C@@H](C)O)cc2O[C@H]1CN(C)C(=O)C1CCC1	-	-	.	-	.	.	.	.
C[C@H](CO)N1C[C@H](C)[C@@H](CN(C)C(=O)C2CCCCC2)OCCCC[C@H](C)Oc2ccc(NC(=O)Nc3ccc4c(c3)OCO4)cc2C1=O	-	-	-	111	-	-	-	-
COc1ccc2c3c([nH]c2c1)[C@H](CO)N(C(=O)CN(C)C)CC31CCN(Cc2ccccc2)CC1	-82	-	.	.	.	.	.	.
C[C@@H]1CN([C@H](C)CO)C(=O)c2cc(NC(=O)Cc3ccccc3)ccc2O[C@@H](C)CCCCO[C@@H]1CN(C)Cc1ccc(Cl)c(Cl)c1	-	-	.	-	.	.	.	.
CN1/C(=C\C=C2\C(=O)Oc3ccccc3C2=O)C(C)(C)c2ccccc21	.	.	-	.	.	.	.	.
C[C@@H]1CCCCO[C@@H](CN(C)CC2CCCCC2)[C@H](C)CN([C@@H](C)CO)C(=O)c2cc(NC(=O)Nc3ccc(F)cc3)ccc2O1	-	-	.	113.7	99.0	-	-	106.2
COc1ccc(S(=O)(=O)N2CCCCN3[C@H](CO)[C@H](c4ccc(C#CC5CC5)cc4)[C@H]3C2)cc1	-	-	.	100	106	111	54	105
C[C@H]1CN([C@@H](C)CO)S(=O)(=O)c2ccc(/C=C/c3ccccc3)cc2O[C@@H]1CN(C)C(=O)Nc1ccc(F)cc1	-	-	-	127.0	101.0	-	-	59.6
COc1ccc(S(=O)(=O)Nc2cccc3c2O[C@@H](CN(C)Cc2ccc(C(=O)Nc4ccccc4N)cc2)[C@H](C)CN([C@H](C)CO)C3=O)cc1	-	-	.	.	.	.	.	.
SMILES	Pf Dd2 growth	GASC1 inh	IDH1 mut inh	T cruzi growth-1	T cruzi growth-2	T cruzi growth-3	NIH3T3 tox	3T3 cytotox 2
CC(C)NC(=O)N1[C@H](C#N)[C@@H](c2ccc(C#CC3CCCC3)cc2)[C@@H]1CO	-	-	.	98.5	105.6	-	-	-
COc1cccc(NC(=O)N(C)C[C@@H]2Oc3ncc(C#Cc4ccccc4)cc3C(=O)N([C@@H](C)CO)C[C@@H]2C)c1	-	.	-	?	100.2	-	-	-
Cc1noc(C)c1NC(=O)N(C)C[C@H]1Oc2c(NC(=O)C3CCOCC3)cccc2C(=O)N([C@@H](C)CO)C[C@@H]1C	-	-	-	-	.	.	.	.
CN1C(=O)c2cc(NC(=O)c3ccc(F)c(F)c3)ccc2OC[C@H]2O[C@@H](CC(=O)N[C@H]3CCN(Cc4ccccc4)C3)CC[C@@H]21	.	-	.	-	.	.	.	.
COc1cccc(C#Cc2ccc([C@@H]3[C@H]4CN(C(C)=O)CC(=O)N4[C@H]3CO)cc2)c1	-	-	.	.	.	.	.	.
COc1ccc(C#Cc2ccc3c(c2)O[C@H](CN(C)C(=O)NC2CCCCC2)[C@H](C)CN([C@@H](C)CO)S3(=O)=O)cc1	-	-	-	?	102.0	-	-	-
CC(C)NC(=O)N1[C@H](CO)[C@H](c2ccc(C#CC3CCCC3)cc2)[C@@H]1C#N	-	-	-	-	.	.	.	.
C[C@@H]1CCCCO[C@@H](CN(C)C(=O)Nc2cccc3ccccc23)[C@H](C)CN([C@@H](C)CO)C(=O)c2cc(NS(=O)(=O)c3ccc(F)cc3)ccc2O1	-	-	.	105	101	-	-	-
